{"data": "Measurements gathered from unrelated publications", "PRMT6": "Protein arginine N-methyltransferase 6 (PRMT6, Homo sapiens, UniProt Q96LA8)", "gag-pol reverse transcriptase": "Gag-Pol polyprotein, reverse transcriptase (gag-pol, Human immunodeficiency virus 1, UniProt P03366)", "gyrA": "DNA gyrase subunit A (gyrA, Escherichia coli K-12, UniProt P0AES4)", "SLK": "STE20-like serine/threonine-protein kinase (SLK, Homo sapiens, UniProt Q9H2G2)", "PDE2A": "cGMP-dependent 3',5'-cyclic phosphodiesterase (PDE2A, Homo sapiens, UniProt O00408)", "note": "Lines come from different studies, so protocols differ."}
{"SMILES": "CC1(C)C(/C=C/C=C2/N(CCCc3ccccc3)c3ccc(Cl)cc3C2(C)C)=[N+](CCCc2ccccc2)c2ccc(Cl)cc21", "target": "PRMT6", "assay": "enzyme activity, inhibitor, radiometric", "IC50": "1660 nM"}
{"SMILES": "CCOCc1nc(O)c(-c2nnc(Cc3ccc(Cl)cn3)o2)c(O)c1-c1c(OC)cccc1OC", "target": "Alpha-2A adrenergic receptor (ADRA2A, Homo sapiens, UniProt P08913)", "assay": "ligand displacement, radioligand", "IC50": "> 30000 nM"}
{"SMILES": "N#Cc1ccc(Nc2nc(N)cc(Oc3ccc(-c4ccc(C#N)c(F)c4)cc3F)n2)cc1", "target": "gag-pol reverse transcriptase", "assay": "enzyme activity, inhibitor", "IC50": "70 nM"}
{"SMILES": "C(/C=C/c1sc2c3ccccc3ccc2[n+]1CCCc1ccccc1)=C1/Sc2c(ccc3ccccc23)N1CCCc1ccccc1", "target": "PRMT6", "assay": "enzyme activity, inhibitor, radiometric", "IC50": "1500 nM"}
{"SMILES": "N#Cc1ccc(Nc2nc(N)cc(Oc3ccc(-c4ccc(C#N)cc4)c(C#N)c3)n2)cc1", "target": "gag-pol reverse transcriptase", "assay": "enzyme activity, inhibitor", "IC50": "90 nM"}
{"SMILES": "CC(C)Oc1c(NC(=O)c2ccc(NC(=O)[C@H](CC(N)=O)NC(=O)c3ccc(NC(=O)c4ccc(C#N)cc4)cc3)cc2)ccc(C(=O)Nc2ccncc2)c1O", "target": "gyrA", "assay": "enzyme activity, inhibitor", "IC50": "900 nM"}
{"SMILES": "Cc1cc(C)cc(S(=O)(=O)c2c(C(=O)NCCNS(=O)(=O)c3ccc(Cl)cc3)[nH]c3ccc(Cl)cc23)c1", "target": "gag-pol reverse transcriptase", "assay": "enzyme activity, inhibitor, ELISA", "IC50": "55 nM"}
{"SMILES": "CC(C)Oc1c(NC(=O)c2ccc(NC(=O)[C@H](CC(N)=O)NC(=O)c3ccc(NC(=O)C(C)Sc4ccc(C#N)cc4)cc3)cc2)ccc(C(=O)Nc2ccc(C(=O)O)cc2)c1O (some centres unmarked)", "target": "gyrA", "assay": "enzyme activity, inhibitor", "IC50": "800 nM"}
{"SMILES": "CCn1ncc2c1-c1cnc(N)c(c1)O[C@H](C)c1cc(F)ccc1-c1nn(C)nc1C2", "target": "SLK", "assay": "enzyme activity, inhibitor, radiometric", "IC50": "336 nM"}
{"SMILES": "O=C(Nc1cccc2[nH]ccc12)c1ccccc1", "target": "Alpha-synuclein, monomer (SNCA, Homo sapiens, UniProt P37840)", "assay": "amyloid aggregation, inhibitor, fluorescence", "IC50": "~12900 nM"}
{"SMILES": "COc1cc(C[C@H]2C(=O)OC[C@@H]2Cc2ccc(OC)c(OC)c2)ccc1O", "target": "PDE2A", "assay": "enzyme activity, inhibitor", "IC50": "> 20000 nM"}
{"SMILES": "C=CC(=O)Nc1cc(Nc2nccc(Nc3cc(Cl)c(F)cc3C(C)(C)O)n2)c(OC)cc1N1CC[C@@H](N(C)C)C1", "target": "Receptor tyrosine-protein kinase erbB-2 (ERBB2, Homo sapiens, UniProt P04626)", "assay": "enzyme activity, inhibitor", "conditions": "with preincubation", "IC50": "392 nM"}
{"SMILES": "Cc1cc(C)cc(S(=O)(=O)c2c(C(=O)NCCCNS(=O)(=O)c3cccc(F)c3)[nH]c3ccc(Cl)cc23)c1", "target": "gag-pol reverse transcriptase", "assay": "enzyme activity, inhibitor, ELISA", "IC50": "130 nM"}
{"SMILES": "C/C(=C\\c1ccc(C#N)cc1)C(=O)Nc1ccc(C(=O)N[C@@H](CC(N)=O)C(=O)Nc2ccc(C(=O)Nc3ccc(C(=O)Nc4ccc(C(=O)O)cc4)c(O)c3OC(C)C)cc2)cc1", "target": "gyrA", "assay": "enzyme activity, inhibitor", "IC50": "200 nM"}
{"SMILES": "N#Cc1ccc(Nc2nc(N)cc(Oc3ccc(-c4ccccc4)cc3)n2)cc1", "target": "gag-pol reverse transcriptase", "assay": "enzyme activity, inhibitor", "IC50": "570 nM"}
{"SMILES": "CC/C(=N\\NC(=O)C(C)Nc1ccccc1)c1ccc(O)c(C)c1O (centres unmarked)", "target": "cAMP-dependent protein kinase catalytic subunit alpha (PRKACA, Homo sapiens, UniProt P17612)", "assay": "enzyme activity, inhibitor", "IC50": "22.5 nM"}
{"SMILES": "Cc1cc(C)cc(S(=O)(=O)c2c(C(=O)NCCNS(=O)(=O)c3cccc(F)c3)[nH]c3ccc(Cl)cc23)c1", "target": "gag-pol reverse transcriptase", "assay": "enzyme activity, inhibitor, ELISA", "IC50": "83 nM"}
{"SMILES": "CC(C)Oc1c(NC(=O)c2ccc(NC(=O)[C@H](CC(N)=O)NC(=O)c3ccc(NC(=O)c4ccc(C#N)cc4)cc3)cc2)ccc(C(=O)O)c1O", "target": "gyrA", "assay": "enzyme activity, inhibitor", "IC50": "9400 nM"}
{"SMILES": "COc1ccc2c(Oc3ccc4c(C(=O)Nc5ccccc5N)cccc4c3)ccnc2c1", "target": "Insulin-like growth factor 1 receptor (IGF1R, Homo sapiens, UniProt P08069)", "assay": "enzyme activity, inhibitor", "IC50": "> 500 nM"}
{"SMILES": "Cc1cc(C)cc(S(=O)(=O)c2c(C(=O)NCCCCNS(=O)(=O)c3cccs3)[nH]c3ccc(Cl)cc23)c1", "target": "gag-pol reverse transcriptase", "assay": "enzyme activity, inhibitor, ELISA", "IC50": "190 nM"}
{"SMILES": "COC(=O)C1CCN(C(=O)Cc2ccc(NCc3cnc4nc(N)nc(N)c4n3)cc2)CC1", "target": "Cytochrome P450 2C19 (CYP2C19, Homo sapiens, UniProt P33261)", "assay": "enzyme activity, inhibitor, luciferase", "IC50": "7760 nM"}
{"SMILES": "N=C(N)NC(=O)c1nc(Cl)c(N)nc1N", "target": "delm-1 (Caenorhabditis elegans, UniProt O45402)", "assay": "ion current, two-electrode voltage clamp", "conditions": "oocytes", "IC50": "120000 nM"}
{"SMILES": "COc1ccc(S(=O)(=O)ON=C2C=C(C)C(=O)C(C)=C2)cc1", "target": "Histone acetyltransferase p300 (EP300, Homo sapiens, UniProt Q09472)", "assay": "enzyme activity, inhibitor, radiometric", "IC50": "128000 nM"}
{"SMILES": "N#Cc1ccc(Nc2nc(N)cc(Oc3c(F)cc(-c4ccccc4F)cc3F)n2)cc1", "target": "gag-pol reverse transcriptase", "assay": "enzyme activity, inhibitor", "IC50": "40 nM"}
{"SMILES": "COc1ccc(C2=NN(C3CCCCCC3)C(=O)[C@@H]3CC=CC[C@H]23)cc1-c1ccc(C(N)=O)cc1 (relative stereo)", "target": "PDE2A", "assay": "enzyme activity, inhibitor", "IC50": "3980 nM"}
{"SMILES": "CC(C)Oc1c(NC(=O)c2ccc(NC(=O)[C@H](CC(N)=O)NC(=O)c3ccc(NC(=O)c4ccc(N)cc4)cc3)cc2)ccc(C(=O)Nc2ccc(C(=O)O)cc2)c1O", "target": "gyrA", "assay": "enzyme activity, inhibitor", "IC50": "26800 nM"}
{"SMILES": "N#Cc1ccc(Nc2nc(N)cc(Oc3c(F)cc(-c4ccccc4C#N)cc3F)n2)cc1", "target": "gag-pol reverse transcriptase", "assay": "enzyme activity, inhibitor", "IC50": "30 nM"}
{"SMILES": "CC(C)Oc1c(NC(=O)c2ccc(NC(=O)[C@H](CC(N)=O)NC(=O)c3ccc(C#Cc4ccc(C#N)cc4)cc3)cc2)ccc(C(=O)Nc2ccc(C(=O)O)cc2)c1O", "target": "gyrA", "assay": "enzyme activity, inhibitor", "IC50": "500 nM"}
{"SMILES": "O=C(Nc1ccn(Cc2ccc(O)cc2C(F)(F)F)n1)c1c(F)cccc1F", "target": "5-hydroxytryptamine receptor 3A (HTR3A, Homo sapiens, UniProt P46098)", "assay": "ion current, inhibitor", "IC50": "> 10000 nM"}
{"SMILES": "Cc1ccc(S(=O)(=O)NCCCNC(=O)c2[nH]c3ccc(Cl)cc3c2S(=O)(=O)c2cc(C)cc(C)c2)cc1", "target": "gag-pol reverse transcriptase", "assay": "enzyme activity, inhibitor, ELISA", "IC50": "160 nM"}
{"SMILES": "N#Cc1ccc(Nc2nc(N)cc(Oc3ccc(-c4ccccc4)cc3F)n2)cc1", "target": "gag-pol reverse transcriptase", "assay": "enzyme activity, inhibitor", "IC50": "160 nM"}
{"SMILES": "Cc1cc(C(=O)Nc2ccc(C(=O)N[C@@H](CC(N)=O)C(=O)Nc3ccc(C(=O)Nc4ccc(C(=O)Nc5ccc(C(=O)O)cc5)c(O)c4OC(C)C)cc3)cc2)ccc1C#N", "target": "gyrA", "assay": "enzyme activity, inhibitor", "IC50": "1600 nM"}
{"SMILES": "CC(C)c1cccc2c(-c3ccccc3)cc(-c3ccc(-c4ccc(C(=O)O)cc4)[nH]3)nc12", "target": "Retinoic acid receptor alpha (RARA, Homo sapiens, UniProt P10276)", "assay": "reporter gene, antagonist", "IC50": "15 nM"}
{"SMILES": "Cc1cc(C)cc(S(=O)(=O)c2c(C(=O)NCCCCCNS(=O)(=O)c3ccccc3)[nH]c3ccc(Cl)cc23)c1", "target": "gag-pol reverse transcriptase", "assay": "enzyme activity, inhibitor, ELISA", "IC50": "120 nM"}
{"SMILES": "O=C1N=C(Nc2ccccc2)S/C1=C\\c1ccccc1OCc1cn(Cc2ccc(Cl)cc2)nn1", "target": "Aldo-keto reductase family 1 member A1 (AKR1A1, Homo sapiens, UniProt P14550)", "assay": "enzyme activity, inhibitor, absorbance", "conditions": "pH 6.2", "IC50": "54000 nM"}
{"SMILES": "N#Cc1ccc(Nc2nc(N)cc(Oc3ccc(-c4cccc(F)c4)cc3)n2)cc1", "target": "gag-pol reverse transcriptase", "assay": "enzyme activity, inhibitor", "IC50": "330 nM"}
{"SMILES": "Cc1cnc(-c2ccc(-c3ccc(NC(=O)Nc4c(F)cc(F)cc4F)cc3F)c3c2C(=O)NC3)[nH]1", "target": "SLK", "assay": "enzyme activity, inhibitor", "IC50": "14.3 nM"}
{"SMILES": "Cc1cc(C)cc(S(=O)(=O)c2c(C(=O)NCCNS(=O)(=O)c3ccccc3)[nH]c3ccc(Cl)cc23)c1", "target": "gag-pol reverse transcriptase", "assay": "enzyme activity, inhibitor, ELISA", "IC50": "55 nM"}
{"SMILES": "CC(C)Oc1c(NC(=O)c2ccc(NC(=O)[C@H](CC(N)=O)NC(=O)c3ccc(NC(=O)c4cccc([N+](=O)[O-])c4)cc3)cc2)ccc(C(=O)Nc2ccc(C(=O)O)cc2)c1O", "target": "gyrA", "assay": "enzyme activity, inhibitor", "IC50": "2200 nM"}
{"SMILES": "N#Cc1ccc(Nc2nc(N)cc(Oc3ccc(-c4cccc(C#N)c4)cc3)n2)cc1", "target": "gag-pol reverse transcriptase", "assay": "enzyme activity, inhibitor", "IC50": "700 nM"}
{"SMILES": "Cc1cc(C)cc(S(=O)(=O)c2c(C(=O)NCCCCNS(=O)(=O)c3ccc([N+](=O)[O-])cc3)[nH]c3ccc(Cl)cc23)c1", "target": "gag-pol reverse transcriptase", "assay": "enzyme activity, inhibitor, ELISA", "IC50": "150 nM"}
